Calls of active or inactive are those of the source. The calls are words filed in the database; no cut-off is given here.
Assays:
MCF7 [1] = experiment: Induction of apoptosis in human MCF7 cells assessed as increase in beta-cadenin expression at 1 to 2 uM after 48 hrs by FACS analysis; assay type: functional, cell-based
How it was run: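 MCF-7 seeded at 5 × 10⁴/cm² and treated at 24 h with 1 or 2 µM compound for 48 h. Labelled with fluorochrome-conjugated anti-E-cadherin or anti-β-catenin antibody for 30 min at 4 °C in the dark, washed in PBS. Mean fluorescence intensity measured by FACScan flow cytometry.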

T47D = experiment: Cytotoxicity against human T47D cells after 3 days by SRB assay; assay type: functional, cell-based; settings: 72 h
How it was run: (§1)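 Cells seeded at 5 × 10³ cells/cm² in quadruplicate and, after 24 h, treated with increasing concentrations for 3 days. Compounds diluted from DMSO stock, final DMSO <0.1% v/v. Cells were fixed with cold 10% TCA, stained with 0.4% sulforhodamine B in 1% acetic acid, and dye solubilised in 10 mM Tris-base pH 10.5. OD read at 492 nm. IC50 obtained by linear interpolation on a semi-log dose-response curve.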

HT-29 = experiment: Cytotoxicity against human HT-29 cells after 3 days by SRB assay; assay type: functional, cell-based; settings: HT-29, 72 h; how it was run: as §1
MCF7 [2] = experiment: Cell cycle arrest in human MCF7 cells assessed as accumulation at G2-M phase at 3 uM after 24 hrs by propidium iodide/RNAse staining-based FACS analysis (reference value: 8.20 %); assay type: functional
A549 = experiment: Cytotoxicity against human A549 cells after 3 days by SRB assay; assay type: functional, cell-based; settings: A549, 72 h
How it was run: (§2)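 Cells seeded in quadruplicate at 5 × 10³ cells/cm². Compound added at 24 h over increasing concentrations for 3 days. Cells fixed with cold 10% TCA, stained with 0.4% sulforhodamine B in 1% acetic acid, dye solubilized in 10 mM Tris pH 10.5, OD read at 492 nm. IC50 taken by linear interpolation of the semi-log dose-response curve. DMSO below 0.1% final.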

MCF7 [3] = experiment: Induction of apoptosis in human MCF7 cells assessed as reduction in c-myc expression at 2 uM after 24 hrs by Western blotting analysis relative to control; assay type: functional; set-up: scale not given: the % may be the effect or the level left
How it was run: (§3)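 MCF-7 seeded at 5 × 10⁴/cm² and exposed at 24 h to 2 µM compound for 0, 4, 8, 16 and 24 h. Lysates separated on 12% SDS gels, transferred to nitrocellulose, blocked in 5% milk. Primary antibodies applied overnight at 4 °C, then secondary 1 h at room temperature. Detection by ECL chemiluminescence with β-actin as loading reference.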

MCF7 [4] = experiment: Cell cycle arrest in human MCF7 cells assessed as accumulation at […] phase at 3 uM after 48 hrs by propidium iodide/RNAse staining-based FACS analysis (reference value: 8.02 %); assay type: functional
MCF7 [5] = experiment: Cytotoxicity against human MCF7 cells assessed as reduction in cell viability after 3 days by SRB assay; assay type: functional, cell-based
How it was run: (§4)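 MCF-7 seeded at high density (5 × 10⁴/cm²) and treated at 24 h with compound for 3 days, with or without 20 mM NAC. Viable cells quantified by sulforhodamine B staining, OD 492 nm. Viability reduction expressed versus untreated controls.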

Mus musculus = experiment: Toxicity in C57BL/6 mouse allografted with mouse E0771 cells assessed as hair loss at 5 to 15 mg/kg, po; assay type: organism-based; set-up: dose 5-15 mg/kg, route oral; settings: in vivo
How it was run: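 C57BL/6 mice (10 per group) injected subcutaneously in the right side with 1 × 10⁶ E0771 cells. At day 9, with tumours at 75 mm³, mice were randomised to oral vehicle (1% methylcellulose) or 5, 10 or 15 mg/kg on six occasions. Animals were monitored to day 42 for survival and for signs of toxicity such as hair loss or diarrhoea.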

MCF7 [6] = experiment: Induction of apoptosis in human MCF7 cells assessed as late apoptotic cells at 1 uM after 48 hrs by annexin V staining-based flow cytometry (reference value: 3.24 %); assay type: functional
MCF7 [7] = experiment: Cell cycle arrest in human MCF7 cells assessed as accumulation at […] phase at 1 uM after 48 hrs by propidium iodide/RNAse staining-based FACS analysis (reference value: 8.02 %); assay type: functional
MCF7 [8] = experiment: Cell cycle arrest in human MCF7 cells assessed as accumulation at […] phase after 48 hrs by propidium iodide/RNAse staining-based FACS analysis; assay type: functional
MCF7 [9] = experiment: Cytotoxicity against human MCF7 cells assessed as reduction in cell viability at 3 uM after 3 days by SRB assay relative to control; assay type: functional; how it was run: as §4
MCF7 [10] = experiment: Cell cycle arrest in human MCF7 cells assessed as accumulation at S phase at 2 uM after 24 hrs by propidium iodide/RNAse staining-based FACS analysis (reference value: 49.46 %); assay type: functional
RKO = experiment: Cytotoxicity against human RKO cells after 3 days by SRB assay; assay type: functional, cell-based; settings: 72 h; how it was run: as §1
MCF7 [11] = experiment: Induction of apoptosis in human MCF7 cells assessed as apoptotic cells at 2 uM after 48 hrs by annexin V staining-based flow cytometry (reference value: 3.44 %); assay type: functional
[12] = Therapeutic index, ratio of IC50 for human CCD-18Co cells to IC50 for human RKO cells; assay type: cell-based; settings: CCD-18Co cells versus RKO cells, read-out: Ratio IC50
MCF7 [13] = experiment: Induction of apoptosis in human MCF7 cells assessed as apoptotic cells at 3 uM after 48 hrs by annexin V staining-based flow cytometry (reference value: 3.44 %); assay type: functional
[14] = Therapeutic index, ratio of IC50 for human CCD-18Co cells to IC50 for human T84 cells; assay type: cell-based, T84; CCD-18Co; settings: CCD-18Co cells versus T84 cells, read-out: Ratio IC50
[15] = target: Mitogen-activated protein kinase; ERK1/ERK2 (Homo sapiens) (UniProt P27361+P28482); experiment: Increase of p44/42 MAPK phosphorylation in human MCF7 cells at 2 uM after 4 to 24 hrs by Western blotting analysis relative to control; assay type: cell-based; how it was run: as §3
Sequence of Mitogen-activated protein kinase; ERK1/ERK2 (Homo sapiens) (P27361 whole entry, looked up): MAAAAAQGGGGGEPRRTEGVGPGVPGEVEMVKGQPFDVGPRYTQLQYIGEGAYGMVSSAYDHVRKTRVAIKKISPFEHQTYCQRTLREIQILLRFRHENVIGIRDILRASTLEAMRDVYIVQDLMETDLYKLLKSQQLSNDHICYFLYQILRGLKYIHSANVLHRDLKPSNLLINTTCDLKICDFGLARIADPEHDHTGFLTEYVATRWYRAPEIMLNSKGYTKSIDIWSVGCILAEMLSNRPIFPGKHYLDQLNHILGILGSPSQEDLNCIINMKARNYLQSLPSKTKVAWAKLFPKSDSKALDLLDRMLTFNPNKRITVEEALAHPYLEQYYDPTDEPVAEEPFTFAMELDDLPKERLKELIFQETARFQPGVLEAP
Sequence of Mitogen-activated protein kinase; ERK1/ERK2 (Homo sapiens) (P28482 whole entry, looked up): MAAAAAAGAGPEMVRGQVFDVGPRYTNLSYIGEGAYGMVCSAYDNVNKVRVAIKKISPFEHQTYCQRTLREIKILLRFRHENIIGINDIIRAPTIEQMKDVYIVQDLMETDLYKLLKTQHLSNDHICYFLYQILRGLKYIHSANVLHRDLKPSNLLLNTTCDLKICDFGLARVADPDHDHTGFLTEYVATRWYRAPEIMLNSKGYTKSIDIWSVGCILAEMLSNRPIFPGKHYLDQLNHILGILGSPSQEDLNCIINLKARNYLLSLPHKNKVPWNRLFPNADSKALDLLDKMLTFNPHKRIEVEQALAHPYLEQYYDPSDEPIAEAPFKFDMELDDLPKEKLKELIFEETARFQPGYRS

MCF7 [16] = experiment: Induction of apoptosis in human MCF7 cells assessed as increase in p27 expression at 2 uM after 4 to 24 hrs by Western blotting analysis relative to control; assay type: functional, cell-based; how it was run: as §3
MCF7 [17] = experiment: Induction of apoptosis in human MCF7 cells assessed as late apoptotic cells at 3 uM after 48 hrs by annexin V staining-based flow cytometry (reference value: 3.24 %); assay type: functional
MCF7 [18] = experiment: Induction of apoptosis in human MCF7 cells assessed as increase in PARP cleavage at 2 uM after 4 to 24 hrs by Western blotting analysis relative to control; assay type: functional, cell-based; how it was run: as §3
MCF7 [19] = experiment: Cytotoxicity against human MCF7 cells assessed as reduction in cell viability at 2 uM after 3 days by SRB assay relative to control; assay type: functional; how it was run: as §4
T84 = experiment: Cytotoxicity against human T84 cells after 3 days by SRB assay; assay type: functional, cell-based; settings: T84, 72 h; how it was run: as §2
MCF7 [20] = experiment: Cell cycle arrest in human MCF7 cells assessed as accumulation at G0-G1 phase at 2 uM after 24 hrs by propidium iodide/RNAse staining-based FACS analysis (reference value: 42.34 %); assay type: functional
MCF7 [21] = experiment: Induction of apoptosis in human MCF7 cells assessed as increase in phosphorylated p53 level at 2 uM after 4 to 24 hrs by Western blotting analysis relative to control; assay type: functional, cell-based; how it was run: as §3
MCF7 [22] = experiment: Cytotoxicity against human MCF7 cells after 3 days by SRB assay; assay type: functional, cell-based; settings: MCF7, 72 h; how it was run: as §2
MDA-MB-231 = experiment: Cytotoxicity against human MDA-MB-231 cells after 3 days by SRB assay; assay type: functional, cell-based; settings: MDA-MB-231, 72 h; how it was run: as §1

C=C1CC[C@@H]2[C@](C)(CCC[C@]2(C)C(=O)OC)[C@H]1Cc1c(C)ccc2c1C(=O)C=CC2=O
Activity (MCF7 [1]): Active | IC50 (T47D): 630 nM | IC50 (HT-29): 1970 nM | Activity (MCF7 [2]): 5.08% | IC50 (A549): 1380 nM | Activity (MCF7 [3]): 80% | Activity (MCF7 [4]): 39.91% | Activity (MCF7 [5]): Dose-dependent effect | Activity (Mus musculus): Non-toxic | Activity (MCF7 [6]): 9.63% | Activity (MCF7 [7]): 15.56% | Activity (MCF7 [8]): Dose-dependent effect | viability (MCF7 [9]): 23.26% | Activity (MCF7 [10]): 29.15% | IC50 (RKO): 590 nM | Activity (MCF7 [11]): 29.13% | selectivity ratio [12]: 0.56 | Activity (MCF7 [13]): 57.8% | selectivity ratio [14]: 0.59 | Activity [15]: Active | Activity (MCF7 [16]): Active | Activity (MCF7 [17]): 9.5% | Activity (MCF7 [18]): Active | viability (MCF7 [19]): 46.09% | IC50 (T84): 560 nM | Activity (MCF7 [20]): 66.6% | Activity (MCF7 [21]): Active | IC50 (MCF7 [22]): 350 nM | IC50 (MDA-MB-231): 460 nM

— ChEMBL document CHEMBL3259621, “Novel merosesquiterpene exerts a potent antitumor activity against breast cancer cells in vitro and in vivo” (Eur J Med Chem, 2014)
